{"data": "Measurements pooled from the literature", "SMO": "Protein smoothened (SMO, Homo sapiens, UniProt Q99835)", "MAPK15": "Mitogen-activated protein kinase 15 (MAPK15, Homo sapiens, UniProt Q8TD08)"}
{"Compound": "Cc1cnc(-c2cc(N3CCN(C(=O)CCS(C)(=O)=O)CC3)ncc2Cl)c(C)c1", "target": "SMO", "assay": "GTPγS binding, agonist, radiometric", "setting": "cell membranes", "measurement": "Emax", "value": "-60.4%"}
{"Compound": "C#Cc1n[nH]c2c(-c3cn(C(C)c4ccccn4)c(=O)[nH]c3=O)cc(F)cc12 (stereo not drawn)", "target": "Fibroblast growth factor receptor 2 (FGFR2, Homo sapiens, UniProt P21802)", "assay": "enzyme activity, inhibitor", "setting": "1 µM", "measurement": "inhibition", "value": "-6%"}
{"Compound": "CC[C@H](C)[C@@H](C(=O)O[C@@H](CC(C)C)C(=O)N[C@@H](CC(C)C)C(=O)N[C@@H](C)/C=C/C(=O)N1C(=O)C=C(OC)[C@@H]1C)N(C)C", "target": "FP2A (Plasmodium falciparum, UniProt Q8I6U4)", "assay": "enzyme activity, inhibitor, fluorescence", "setting": "pH 6", "measurement": "kinact/KI", "value": "58600 M⁻¹ s⁻¹"}
{"Compound": "CC1=C2C[C@H]3[C@@H](CC=C4C[C@@H](O)CC[C@@]43C)[C@@H]2CC[C@]12O[C@@H]1C[C@H](C)CN[C@H]1[C@H]2C", "target": "Protein smoothened (SMO, Homo sapiens, UniProt Q99835, D473H)", "assay": "GTPγS binding, agonist, radiometric", "setting": "cell membranes", "measurement": "Emax", "value": "-107%"}
{"Compound": "CCN(CC)CCCC[C@H](NC(=O)[C@H](CC(C)C)NC(=O)[C@H](C)NC(=O)[C@H](Cc1ccccc1)NC(=O)c1ccc(C(C)(C)C)cc1)C(=O)N[C@@H](CO)C(=O)OC", "target": "Bromodomain and PHD finger-containing protein 3 (BRPF3, Homo sapiens, UniProt Q9ULD4)", "assay": "thermal stability, DSF", "setting": "25 µM", "measurement": "ΔTm", "value": "0 °C"}
{"Compound": "O=C(Nc1cccnn1)N1CCN([C@@H]2CCOc3cc(C(F)(F)F)ccc32)CC1", "target": "Peroxisome proliferator-activated receptor gamma (PPARG, Homo sapiens, UniProt P37231)", "assay": "cell-free assay", "setting": "20 µM", "measurement": "inhibition", "value": "18%"}
{"Compound": "CC[C@@]1(O)C(=O)OCc2c1cc1n(c2=O)Cc2cc3ccccc3nc2-1", "target": "Ubiquitin carboxyl-terminal hydrolase 51 (USP51, Homo sapiens, UniProt Q70EK9)", "assay": "enzyme activity, inhibitor", "setting": "5 µM", "measurement": "inhibition", "value": "0%"}
{"Compound": "Cc1ncc(C)n2nc(/C=C/c3nc(N4CCCC4)cc(N4CCOCC4)n3)nc12", "target": "Angiotensin-converting enzyme (ACE, Homo sapiens, UniProt P12821)", "assay": "enzyme activity, inhibitor", "setting": "10 µM", "measurement": "inhibition", "value": "-13%"}
{"Compound": "COc1ncccc1-c1cnn2ccc(N3CCN(C(=O)OC(C)C)CC3)nc12", "target": "MAPK15", "assay": "binding, competition with immobilised ligand", "setting": "1 µM", "measurement": "remaining binding", "value": "78%"}
{"Compound": "Nc1ncc(-c2nc(N3CCOCC3)nc(N3CCOCC3)n2)c(C(F)F)n1", "target": "MAPK15", "assay": "binding, competition with immobilised ligand", "setting": "10 µM", "measurement": "remaining binding", "value": "100%"}
{"Compound": "COc1cc(C(=O)NC(N)=Nc2ccc(C)c(NC(=O)c3ccc(-c4ccccc4)cc3)c2)cc(OC)c1OC", "target": "SMO", "assay": "GTPγS binding, agonist, radiometric", "setting": "cell membranes", "measurement": "Emax", "value": "-88.6%"}
{"Compound": "Cc1nn(C)cc1-c1nc2c(N3CCN(Cc4ccc(Cl)cc4)CC3)c(Cl)cnc2[nH]1", "target": "Calcium/calmodulin-dependent protein kinase type IV (CAMK4, Homo sapiens, UniProt Q16566)", "assay": "binding, competition with immobilised ligand", "setting": "1 µM", "measurement": "remaining binding", "value": "100%"}
